Measurements: paper PMC11886927 (Nature, 2025)
pIC50: −log10 of the molar value. Entries after “also recorded” stand apart in the source; their conditions may differ.

Legend:
[1] = biological target: T1, recombinant human VNN1 (ΔN490aa truncated) (Homo sapiens, UniProt O95497); test: VNN1 in vitro assay with pantetheine derivatives; format: biochemical; conditions: 0.01 μM VNN1, 37 °C, 15 min, pantothenic acid formation, n = 3, mean ± s.d.
T1 sequence (O95497 22-490 limits assumed): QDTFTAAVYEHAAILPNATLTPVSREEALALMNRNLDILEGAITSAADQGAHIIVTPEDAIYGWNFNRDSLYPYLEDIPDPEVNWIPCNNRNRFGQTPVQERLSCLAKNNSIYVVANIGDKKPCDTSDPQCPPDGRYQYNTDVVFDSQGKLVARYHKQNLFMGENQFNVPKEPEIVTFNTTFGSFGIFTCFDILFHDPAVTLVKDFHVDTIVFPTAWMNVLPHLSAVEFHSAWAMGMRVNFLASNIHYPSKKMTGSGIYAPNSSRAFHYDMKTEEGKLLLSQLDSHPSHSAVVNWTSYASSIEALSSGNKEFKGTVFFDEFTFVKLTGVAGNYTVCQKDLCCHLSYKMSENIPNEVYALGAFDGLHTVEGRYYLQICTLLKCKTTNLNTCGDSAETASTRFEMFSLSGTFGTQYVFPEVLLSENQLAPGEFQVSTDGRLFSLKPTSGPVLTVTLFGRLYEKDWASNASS
Method in brief: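 Recombinant human ΔN490aa VNN1 (C-terminal His tag, in PBS pH 7.0) was mixed 1:1 with substrate (pantetheine or cholic acid–pantetheine derivative) in PBS pH 7.0. Final enzyme was 0.01 µM and final substrate 20–640 µM. Reactions ran 15 min at 37 °C and were quenched with methanol. Pantothenic acid was quantified by HPLC-HRMS (ESI+, m/z 220.1180) against a calcium pantothenate standard curve. Initial velocities were fitted to saturation kinetics; three independent assays used the same enzyme batch.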

FXR = conditions: cited from earlier work
[2] = biological target: T2, full-length human FXR protein (Homo sapiens, UniProt Q96RI1); test: DiscoverX cell-based protein–protein interaction assay on FXR, antagonist mode; conditions: for FXR antagonistic activity against GW4604-mediated activation (in words): tested range of concentrations
T2 sequence (Q96RI1 1-486): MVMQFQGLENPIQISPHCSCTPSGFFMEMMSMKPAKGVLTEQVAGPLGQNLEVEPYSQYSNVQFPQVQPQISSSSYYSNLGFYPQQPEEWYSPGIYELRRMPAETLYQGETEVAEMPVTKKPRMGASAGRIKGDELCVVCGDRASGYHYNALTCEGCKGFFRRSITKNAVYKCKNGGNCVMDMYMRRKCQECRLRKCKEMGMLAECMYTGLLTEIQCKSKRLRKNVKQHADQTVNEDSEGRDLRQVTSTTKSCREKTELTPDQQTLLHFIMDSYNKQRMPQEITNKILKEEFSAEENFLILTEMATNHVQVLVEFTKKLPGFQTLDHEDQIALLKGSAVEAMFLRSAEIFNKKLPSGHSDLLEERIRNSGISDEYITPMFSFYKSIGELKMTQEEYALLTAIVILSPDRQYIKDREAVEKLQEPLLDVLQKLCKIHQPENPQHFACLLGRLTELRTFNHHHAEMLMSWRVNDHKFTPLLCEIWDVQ

BA production = test: Endogenously produced BA levels in faeces, liver and serum of supplemented mice; format: in vivo, mouse; conditions: daily for 14 days
Method in brief: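 Mice (WT, Nr1h4−/−, SPF, ABX) were dosed by daily oral gavage with deuterated or unlabelled conjugate (DMSO stock diluted in corn oil), 50 mg kg−1 day−1, 100 µl, for 14 days. Controls got DMSO plus corn oil. Faeces, liver and serum BAs were measured by HPLC-HRMS. Serum was extracted with 4 volumes methanol, sonicated 1 min, stirred 10 min, and spun 5,000g for 5 min. Groups were compared by Welch-corrected two-sided t-test.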

[3] = biological target: T2, full-length human FXR protein; test: DiscoverX cell-based protein–protein interaction assay on FXR, agonist mode; conditions: any of the tested concentrations
Method in brief: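 CHO-K1 cells (mycoplasma-negative, not authenticated) expressing full-length human FXR with an SRC-derived co-activator peptide fusion. Cells were grown in charcoal-dextran-filtered serum, then given 5X sample for 3–16 h at 37 °C or room temperature. Signal came from PathHunter chemiluminescent detection (1 h, room temperature). Activity (%) was set against vehicle RLU and GW4064 maximum, with duplicates at each concentration.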

Structure (SMILES): CC(C)(CO)[C@@H](O)C(=O)NCCC(=O)NCCS [pantetheine]
- Vmax, hydrolysis by VNN1 [1]: 2.13 ± 0.37 min⁻¹

Structure (SMILES): C[C@H](CCC(=O)NCCS(=O)(=O)O)[C@H]1CC[C@H]2[C@@H]3[C@@H](O)[C@@H](O)[C@@H]4C[C@H](O)CC[C@]4(C)[C@H]3CC[C@]12C [TβMCA, Tauro-β-muricholic acid]
- FXR antagonism as previously reported (FXR): weak, mouse-specific FXR antagonist
- FXR antagonistic activity against GW4604-mediated activation (in words) [2]: did not show FXR antagonistic effects; also recorded: inactive

Structure (SMILES): C[C@H](CCC(=O)O)[C@H]1CC[C@H]2[C@@H]3[C@H](O)C[C@@H]4C[C@H](O)CC[C@]4(C)[C@H]3CC[C@]12C [CDCA, chenodeoxycholic acid]
- BA levels in the liver and serum of WT and Nr1h4^−/− mice (BA production): not significantly affected

Structure (SMILES): CSCCNC(=O)CC[C@@H](C)[C@H]1CC[C@H]2[C@@H]3[C@@H](O)[C@@H](O)[C@@H]4C[C@H](O)CC[C@]4(C)[C@H]3CC[C@]12C [βMCA–MCY]
- FXR agonist activity (in words) [3]: no FXR agonistic effects
- pIC50 ([2]; read-out: IC50, antagonistic activity against GW4604-mediated activation of FXR, agonist challenge GW4064 0.37 μM (EC80), CHO-K1 cells, duplicate): 3.98
- FXR antagonistic activity against GW4604-mediated activation (in words) [2]: strong FXR antagonistic effects
